Measurements from ChEMBL document CHEMBL1127051, “Vanilloids. 1. Analogs of capsaicin with antinociceptive and antiinflammatory activity” (J Med Chem, 1993).

Experiments:
Rattus norvegicus = experiment: Percentage analgesia by rat hot plate test after oral administration at 300 mg/kg.; format: functional
How it was run: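 Rats fasted 18 h, prescreened on a 55 ± 0.5 °C hot plate (latency <12 s, else lowest <30 s) to set the 0 h value. Groups of 8 dosed orally in sesame oil (1 mL/200 g); latency read at 1.5, 3, 5 h (24 h if persisting). %analgesia = [(LT(t) − LT(0))/(60 − LT(0))]×100, taken at the time of maximal latency.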

Mus musculus [1] = experiment: Latency time measured by mouse hot plate test after subcutaneous administration at 200 mg/kg; format: functional; set-up: unit: s
How it was run: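 Male CF-1 mice, 8 per group, given test agent sc in 0.2 mL ethanol/Tween-80/saline (10/10/80); dose 0.68 mmol (200 mg/kg for capsaicin). Placed on copper surface held at 55 ± 0.5 °C. Paw-response latency (s) reported as group mean ± SD; pretest latency ~5 s.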

[2] = Acute toxicity after intraperitoneal dose at 33 mg/kg in mice; format: organism-based; set-up: dose 33 mg/kg, route intraperitoneal; settings: mouse, in vivo, ip, read-out: Lethality
How it was run: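 Single intraperitoneal dose at the listed mg/kg; acute toxicity scored as % lethality = number of deaths / number of animals dosed, 7–10 animals per group.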

Mus musculus [3] = experiment: Percentage inhibition in mouse by using Croton oil-inflamed mouse ear test (topical dosing).; format: functional; set-up: concentration or dose not given beside the values
How it was run: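 Male Cox ICR mice (25–35 g), 10 per group. Left ear given 25 μL of 1% compound in ethanol, repeated ~17 h later; 1 h after that, both ears given 25 μL 2% croton oil. After 4 h, 5 mm ear punches weighed. % inhibition = [(C − T1)/C]×100, using left-minus-right weight differences versus vehicle controls.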

SMILES: C=CCCCCCCCCC(=O)NCc1ccc(O)c(OC)c1
- Analgesia (Rattus norvegicus): 8%
- Latency (Mus musculus [1]): 55.5
- mortality [2]: 50%
- Inhibition (Mus musculus [3]): 65.7%
